ChEMBL document CHEMBL3108700, “Designing anti-inflammatory drugs from parasitic worms: a synthetic small molecule analogue of the Acanthocheilonema viteae product ES-62 prevents development of collagen-induced arthritis” (J Med Chem, 2013)
Calls of active or inactive are those of the source. No rule for the calls is given here.

Experiments:
[1] = biological target: T1, Toll-like receptor 4 (Mus musculus) (UniProt Q9QUK6); assay: Inhibition of TLR4 in BALB/c mouse BMDM assessed as downregulation of LPS-stimulated IL-12p40 level at 5 ug/ml preincubated for 18 hrs followed by LPS challenge measured after 24 hrs by ELISA relative to control
T1 sequence (whole entry): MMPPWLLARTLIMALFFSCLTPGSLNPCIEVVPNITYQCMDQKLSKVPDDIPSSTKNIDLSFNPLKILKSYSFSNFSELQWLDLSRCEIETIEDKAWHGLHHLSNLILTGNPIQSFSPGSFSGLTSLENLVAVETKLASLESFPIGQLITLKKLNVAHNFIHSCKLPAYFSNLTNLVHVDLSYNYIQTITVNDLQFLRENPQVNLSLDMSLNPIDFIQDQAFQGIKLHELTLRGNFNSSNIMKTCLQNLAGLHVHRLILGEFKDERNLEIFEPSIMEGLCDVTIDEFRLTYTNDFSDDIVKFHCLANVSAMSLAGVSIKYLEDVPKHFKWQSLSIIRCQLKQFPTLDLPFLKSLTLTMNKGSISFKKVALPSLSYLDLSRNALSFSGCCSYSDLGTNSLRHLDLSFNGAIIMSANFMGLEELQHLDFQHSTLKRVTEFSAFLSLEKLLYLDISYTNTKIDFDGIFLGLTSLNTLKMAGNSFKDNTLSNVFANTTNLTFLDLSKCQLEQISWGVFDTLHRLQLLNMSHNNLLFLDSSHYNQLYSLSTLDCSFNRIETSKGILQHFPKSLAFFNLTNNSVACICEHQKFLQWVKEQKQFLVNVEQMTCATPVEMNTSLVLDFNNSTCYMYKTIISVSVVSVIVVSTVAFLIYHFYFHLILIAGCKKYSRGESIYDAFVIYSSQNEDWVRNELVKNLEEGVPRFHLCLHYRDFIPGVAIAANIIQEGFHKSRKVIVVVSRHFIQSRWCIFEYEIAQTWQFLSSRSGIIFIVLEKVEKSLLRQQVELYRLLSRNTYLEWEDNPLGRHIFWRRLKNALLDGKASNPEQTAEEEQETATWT
Summary of the method: (§1)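 BALB/c male bone marrow macrophages were differentiated 7 days with L929 supernatant (≥99% CD11b+/F4/80+). Cells were plated at 2 × 10^5/well in triplicate, rested overnight, and given compounds at 5 μg/mL for 18 h. They were then stimulated with 100 ng/mL S. minnesota LPS, 10 ng/mL Pam3CSK4 (BLP) or 0.01 μM CpG for 24 h. Supernatant IL-12p40 and IL-6 were measured by ELISA (sensitivity 16 pg/mL).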

TLR2/TLR6 (Mus musculus) [2] = biological target: T2, TLR2/TLR6 (Mus musculus) (UniProt Q9QUN7+Q9EPW9); assay: Inhibition of TLR2/6 in BALB/c mouse BMDM assessed as downregulation of BLP-stimulated IL-6 level at 5 ug/ml preincubated for 18 hrs followed by BLP challenge measured after 24 hrs by ELISA relative to control; type: protein-complex assay; summary of the method: as §1
[3] = biological target: T3, Toll-like receptor 9 (Mus musculus) (UniProt Q9EQU3); assay: Inhibition of TLR9 in BALB/c mouse BMDM assessed as downregulation of CpG-stimulated IL-6 level at 5 ug/ml preincubated for 18 hrs followed by CpG challenge measured after 24 hrs by ELISA relative to control; summary of the method: as §1
T3 sequence (whole entry): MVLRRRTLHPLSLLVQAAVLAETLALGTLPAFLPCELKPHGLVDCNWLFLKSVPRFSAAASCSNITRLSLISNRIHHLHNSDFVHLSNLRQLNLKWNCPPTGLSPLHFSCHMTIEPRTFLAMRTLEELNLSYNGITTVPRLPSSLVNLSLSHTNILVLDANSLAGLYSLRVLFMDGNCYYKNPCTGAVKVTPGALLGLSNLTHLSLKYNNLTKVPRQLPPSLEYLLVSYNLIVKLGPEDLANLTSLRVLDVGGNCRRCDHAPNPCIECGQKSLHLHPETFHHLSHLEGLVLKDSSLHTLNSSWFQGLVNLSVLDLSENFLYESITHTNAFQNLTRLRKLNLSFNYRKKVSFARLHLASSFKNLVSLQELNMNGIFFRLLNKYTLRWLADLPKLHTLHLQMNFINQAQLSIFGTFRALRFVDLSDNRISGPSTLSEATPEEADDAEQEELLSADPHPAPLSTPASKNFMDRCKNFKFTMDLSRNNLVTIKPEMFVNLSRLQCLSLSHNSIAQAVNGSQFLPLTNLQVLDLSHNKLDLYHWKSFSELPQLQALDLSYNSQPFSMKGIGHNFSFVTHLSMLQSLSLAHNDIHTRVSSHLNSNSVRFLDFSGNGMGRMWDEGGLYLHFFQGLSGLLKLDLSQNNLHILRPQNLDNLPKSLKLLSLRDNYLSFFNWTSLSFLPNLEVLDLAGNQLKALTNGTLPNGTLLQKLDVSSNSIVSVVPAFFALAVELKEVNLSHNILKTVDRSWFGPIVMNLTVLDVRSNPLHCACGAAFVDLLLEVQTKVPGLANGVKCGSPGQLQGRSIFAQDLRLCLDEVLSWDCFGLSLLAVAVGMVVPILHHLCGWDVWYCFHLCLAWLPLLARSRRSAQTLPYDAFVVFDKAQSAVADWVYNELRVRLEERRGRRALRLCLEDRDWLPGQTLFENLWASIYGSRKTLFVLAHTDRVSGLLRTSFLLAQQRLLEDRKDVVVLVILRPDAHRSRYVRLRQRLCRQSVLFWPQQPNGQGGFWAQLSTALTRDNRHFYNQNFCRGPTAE

TLR2/TLR6 (Mus musculus) [4] = biological target: T2, TLR2/TLR6 (Mus musculus); assay: Inhibition of TLR2/6 in BALB/c mouse BMDM assessed as downregulation of BLP-stimulated IL-12p40 level at 5 ug/ml preincubated for 18 hrs followed by BLP challenge measured after 24 hrs by ELISA relative to control; type: protein-complex assay; summary of the method: as §1
[5] = biological target: T1, Toll-like receptor 4 (Mus musculus); assay: Inhibition of TLR4 in BALB/c mouse BMDM assessed as downregulation of LPS-stimulated IL-6 level at 5 ug/ml preincubated for 18 hrs followed by LPS challenge measured after 24 hrs by ELISA relative to control; summary of the method: as §1
[6] = biological target: T3, Toll-like receptor 9 (Mus musculus); assay: Inhibition of TLR9 in BALB/c mouse BMDM assessed as downregulation of CpG-stimulated IL-12p40 level at 5 ug/ml preincubated for 18 hrs followed by CpG challenge measured after 24 hrs by ELISA relative to control; summary of the method: as §1

## CN(C)CCCS(=O)(=O)Cc1ccc(Br)cc1
[1]
  inhibition: inactive
TLR2/TLR6 (Mus musculus) [2]
  inhibition: inactive
[3]
  inhibition: inactive
TLR2/TLR6 (Mus musculus) [4]
  inhibition: inactive
[5]
  inhibition: Active
[6]
  inhibition: inactive

## Cc1ccc(CS(=O)(=O)NCCN2CCOCC2)cc1
[1]
  inhibition: inactive
TLR2/TLR6 (Mus musculus) [2]
  inhibition: inactive
[3]
  inhibition: inactive
TLR2/TLR6 (Mus musculus) [4]
  inhibition: inactive
[5]
  inhibition: inactive
[6]
  inhibition: inactive

## Cc1ccc(CS(=O)(=O)CC[N+](C)(C)C)cc1
[1]
  inhibition: Active
TLR2/TLR6 (Mus musculus) [2]
  inhibition: inactive
[3]
  inhibition: Active
TLR2/TLR6 (Mus musculus) [4]
  inhibition: Active
[5]
  inhibition: inactive
[6]
  inhibition: Active

## O=C(Cc1ccccc1)NCCN1CCOCC1
[1]
  inhibition: Active
TLR2/TLR6 (Mus musculus) [2]
  inhibition: inactive
[3]
  inhibition: Active
TLR2/TLR6 (Mus musculus) [4]
  inhibition: inactive
[5]
  inhibition: inactive
[6]
  inhibition: Active

## CN(C)CCS(=O)(=O)Nc1ccccc1
[1]
  inhibition: Active
TLR2/TLR6 (Mus musculus) [2]
  inhibition: inactive
[3]
  inhibition: inactive
TLR2/TLR6 (Mus musculus) [4]
  inhibition: inactive
[5]
  inhibition: inactive
[6]
  inhibition: inactive

## O=S(=O)(CCN1CCCC1)Nc1ccccc1
[1]
  inhibition: Active
TLR2/TLR6 (Mus musculus) [2]
  inhibition: inactive
[3]
  inhibition: inactive
TLR2/TLR6 (Mus musculus) [4]
  inhibition: inactive
[5]
  inhibition: inactive
[6]
  inhibition: Active

## CC[C@H](C)NCCS(=O)(=O)Cc1ccc(Br)cc1
[1]
  inhibition: inactive
TLR2/TLR6 (Mus musculus) [2]
  inhibition: inactive
[3]
  inhibition: inactive
TLR2/TLR6 (Mus musculus) [4]
  inhibition: Active
[5]
  inhibition: inactive
[6]
  inhibition: inactive

## CN(C)CCNS(=O)(=O)Cc1ccc2ccccc2c1
[1]
  inhibition: inactive
TLR2/TLR6 (Mus musculus) [2]
  inhibition: inactive
[3]
  inhibition: inactive
TLR2/TLR6 (Mus musculus) [4]
  inhibition: inactive
[5]
  inhibition: inactive
[6]
  inhibition: inactive

## COc1cccc(C(=O)NCCN2CCOCC2)c1
[1]
  inhibition: Active
TLR2/TLR6 (Mus musculus) [2]
  inhibition: inactive
[3]
  inhibition: Active
TLR2/TLR6 (Mus musculus) [4]
  inhibition: Active
[5]
  inhibition: inactive
[6]
  inhibition: inactive

## O=S(=O)(CCN1CCCC1)Cc1ccc(F)cc1
[1]
  inhibition: inactive
TLR2/TLR6 (Mus musculus) [2]
  inhibition: inactive
[3]
  inhibition: inactive
TLR2/TLR6 (Mus musculus) [4]
  inhibition: Active
[5]
  inhibition: inactive
[6]
  inhibition: inactive

## CN(C)CCN(C)CCS(=O)(=O)Nc1ccc(F)cc1
[1]
  inhibition: Active
TLR2/TLR6 (Mus musculus) [2]
  inhibition: inactive
[3]
  inhibition: inactive
TLR2/TLR6 (Mus musculus) [4]
  inhibition: inactive
[5]
  inhibition: inactive
[6]
  inhibition: inactive

## CC[C@@H](C)NCCS(=O)(=O)Cc1cccc(F)c1
[1]
  inhibition: inactive
TLR2/TLR6 (Mus musculus) [2]
  inhibition: Active
[3]
  inhibition: inactive
TLR2/TLR6 (Mus musculus) [4]
  inhibition: Active
[5]
  inhibition: inactive
[6]
  inhibition: inactive

## CN(C)CCCNS(=O)(=O)Cc1ccc(Br)cc1
[1]
  inhibition: inactive
TLR2/TLR6 (Mus musculus) [2]
  inhibition: inactive
[3]
  inhibition: inactive
TLR2/TLR6 (Mus musculus) [4]
  inhibition: inactive
[5]
  inhibition: inactive
[6]
  inhibition: inactive

## Cc1ccc(CS(=O)(=O)CCCN(C)C)cc1
[1]
  inhibition: inactive
TLR2/TLR6 (Mus musculus) [2]
  inhibition: inactive
[3]
  inhibition: inactive
TLR2/TLR6 (Mus musculus) [4]
  inhibition: inactive
[5]
  inhibition: inactive
[6]
  inhibition: inactive

## O=[N+]([O-])c1ccc(CS(=O)(=O)NCCN2CCOCC2)cc1
[1]
  inhibition: inactive
TLR2/TLR6 (Mus musculus) [2]
  inhibition: inactive
[3]
  inhibition: inactive
TLR2/TLR6 (Mus musculus) [4]
  inhibition: inactive
[5]
  inhibition: inactive
[6]
  inhibition: inactive

## CN(C)CCS(=O)(=O)NCc1ccc(Br)cc1
[1]
  inhibition: inactive
TLR2/TLR6 (Mus musculus) [2]
  inhibition: inactive
[3]
  inhibition: inactive
TLR2/TLR6 (Mus musculus) [4]
  inhibition: inactive
[5]
  inhibition: inactive
[6]
  inhibition: inactive

## CN(C)CCNS(=O)(=O)Cc1ccc([N+](=O)[O-])cc1
[1]
  inhibition: inactive
TLR2/TLR6 (Mus musculus) [2]
  inhibition: Active
[3]
  inhibition: inactive
TLR2/TLR6 (Mus musculus) [4]
  inhibition: inactive
[5]
  inhibition: inactive
[6]
  inhibition: inactive

## O=S(=O)(Cc1ccccc1)NCCN1CCOCC1
[1]
  inhibition: inactive
TLR2/TLR6 (Mus musculus) [2]
  inhibition: inactive
[3]
  inhibition: inactive
TLR2/TLR6 (Mus musculus) [4]
  inhibition: inactive
[5]
  inhibition: inactive
[6]
  inhibition: inactive

## CN(C)CCCNS(=O)(=O)Cc1ccc([N+](=O)[O-])cc1
[1]
  inhibition: inactive
TLR2/TLR6 (Mus musculus) [2]
  inhibition: Active
[3]
  inhibition: inactive
TLR2/TLR6 (Mus musculus) [4]
  inhibition: inactive
[5]
  inhibition: inactive
[6]
  inhibition: inactive

## CC[C@H](C)NCCS(=O)(=O)Cc1cccc(F)c1
[1]
  inhibition: inactive
TLR2/TLR6 (Mus musculus) [2]
  inhibition: inactive
[3]
  inhibition: inactive
TLR2/TLR6 (Mus musculus) [4]
  inhibition: inactive
[5]
  inhibition: inactive
[6]
  inhibition: inactive

## CCCNCCS(=O)(=O)c1ccccc1
[1]
  inhibition: inactive
TLR2/TLR6 (Mus musculus) [2]
  inhibition: Active
[3]
  inhibition: inactive
TLR2/TLR6 (Mus musculus) [4]
  inhibition: Active
[5]
  inhibition: inactive
[6]
  inhibition: inactive

## C[N+]1(CCCS(=O)(=O)Cc2ccc(Br)cc2)CCCC1
[1]
  inhibition: inactive
TLR2/TLR6 (Mus musculus) [2]
  inhibition: inactive
[3]
  inhibition: inactive
TLR2/TLR6 (Mus musculus) [4]
  inhibition: inactive
[5]
  inhibition: inactive
[6]
  inhibition: inactive

## CN(C)CCCOP(=O)(O)Oc1ccc(NC(=O)OC(C)(C)C)cc1
[1]
  inhibition: inactive
TLR2/TLR6 (Mus musculus) [2]
  inhibition: inactive
[3]
  inhibition: inactive
TLR2/TLR6 (Mus musculus) [4]
  inhibition: inactive
[5]
  inhibition: inactive
[6]
  inhibition: inactive

## O=[N+]([O-])c1ccc(CS(=O)(=O)NCCN2CCCC2)cc1
[1]
  inhibition: inactive
TLR2/TLR6 (Mus musculus) [2]
  inhibition: inactive
[3]
  inhibition: inactive
TLR2/TLR6 (Mus musculus) [4]
  inhibition: inactive
[5]
  inhibition: inactive
[6]
  inhibition: inactive
